According to ChEMBL document CHEMBL2406960, “Epimeric methylsulfinyladenosine derivatives from the marine ascidian Herdmania momus” (Bioorg Med Chem Lett, 2013):

Experiments:
[1] = test system: Poliovirus 3; assay: Antiviral activity against Human poliovirus 3 infected in human HeLa cells assessed as inhibition of virus-induced cytopathic effect by MTT assay; format: functional, organism-based; conditions: Enterovirus C
Method in brief: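 Confluent HeLa cells in 96-well plates, in duplicate; samples (20 mg/mL DMSO stock) diluted in MEM/2% FBS, then virus added at 200 CCID50 per well; incubated in CO2 incubator. Protection of cells from virus cytopathic effect read by MTT absorbance and microscopy; EC50 = concentration protecting 50% of cells. Cytotoxicity on mock-infected cells, CC50 = 50% absorbance reduction.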

[2] = test system: rhinovirus B14; assay: Antiviral activity against Human rhinovirus 14 infected in human HeLa cells assessed as inhibition of virus-induced cytopathic effect by MTT assay; format: functional, organism-based; conditions: Rhinovirus B
Method in brief: (§1)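 Confluent HeLa monolayers, in duplicate, got samples (20 mg/mL DMSO stock) diluted in MEM/2% FBS, then virus at 200 CCID50 per well, and were incubated under CO2. Protection was read by MTT and by microscopic inspection. EC50 was the concentration protecting 50% of cells from virus-induced cytotoxicity.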

[3] = test system: Coxsackievirus B1; assay: Antiviral activity against Human coxsackievirus B1 infected in human HeLa cells assessed as inhibition of virus-induced cytopathic effect by MTT assay; format: functional, organism-based; conditions: Enterovirus B; method in brief: as §1
[4] = Antiviral activity against Human rhinovirus 17 infected in human HeLa cells assessed as inhibition of virus-induced cytopathic effect by MTT assay; format: functional, cell-based, Human rhinovirus B17; conditions: Rhinovirus B; method in brief: as §1
[5] = Antiviral activity against Human rhinovirus 71 infected in human HeLa cells assessed as inhibition of virus-induced cytopathic effect by MTT assay; format: functional, cell-based, Human rhinovirus A71; conditions: Rhinovirus A; method in brief: as §1
[6] = test system: Coxsackievirus B3; assay: Antiviral activity against Human coxsackievirus B3 infected in human HeLa cells assessed as inhibition of virus-induced cytopathic effect by MTT assay; format: functional, organism-based; conditions: Enterovirus B; method in brief: as §1
[7] = Cytotoxicity against human HeLa cells by MTT assay; format: cell-based
Method in brief: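 Mock-infected confluent HeLa cells were treated in duplicate with samples (20 mg/mL DMSO stock) diluted in MEM/2% FBS and incubated under CO2. Viability was read by MTT plus microscopy. CC50 was the concentration that cut mock-infected control absorbance by 50%.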

C[S+]([O-])C[C@H]1O[C@@H](n2cnc3c(N)ncnc32)[C@H](O)[C@@H]1OC(=O)c1c[nH]c2cc(Br)c(O)cc12 (some centres undefined)
> 100 µg/mL: EC50 [1] | EC50 [2] | EC50 [3] | EC50 [4] | EC50 [5] | EC50 [6] | CC50 [7]

C[S+]([O-])C[C@H]1O[C@@H](n2cnc3c(N)ncnc32)[C@H](OC(=O)c2c[nH]c3cc(Br)c(O)cc23)[C@@H]1O (mixture of isomers)
> 100 µg/mL: EC50 [1] | EC50 [2] | EC50 [3] | EC50 [4] | EC50 [5] | EC50 [6] | CC50 [7]
